Source: ChEMBL document CHEMBL5576109, “Hydantoin derivative dimers as broad-spectrum antimicrobial agents against ESKAPE pathogens with enhanced killing rate and stability” (RSC Med Chem, 2024)
≈ marks a conversion by molar mass, not a printed value.

Experiments:
[1] = test system: Bacillus subtilis; assay: Antibacterial activity against Bacillus subtilis ATCC 6633 assessed as reduction bacterial growth after 16 hrs by TECAN SPARK microplate reader analysis; assay type: functional
Procedure, shortened: (§1)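 Single colony grown overnight in 4 mL TSB at 37 °C, diluted 100-fold and grown to mid-log phase. Compounds 2-fold serially diluted in TSB and mixed 1:1 with bacteria in TSB (1 × 10^6 CFU/mL). Incubated 16 h at 37 °C, then A600 read. MIC taken as the lowest concentration giving complete growth inhibition.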

[2] = test system: Enterococcus faecalis; assay: Antibacterial activity against Enterococcus faecalis ATCC 29212 assessed as reduction bacterial growth after 16 hrs by TECAN SPARK microplate reader analysis; assay type: functional; procedure, shortened: as §1
[3] = test system: Klebsiella pneumoniae; assay: Antibacterial activity against Klebsiella pneumoniae ATCC 10031 assessed as reduction bacterial growth after 16 hrs by TECAN SPARK microplate reader analysis; assay type: functional; procedure, shortened: as §1
[4] = test system: Pseudomonas aeruginosa; assay: Antibacterial activity against Pseudomonas aeruginosa CMCC 10104 assessed as reduction bacterial growth after 16 hrs by TECAN SPARK microplate reader analysis; assay type: functional; procedure, shortened: as §1
[5] = Hemolytic activity in mouse red blood cells assessed as hemolysis incubated for 1 hr by TECAN SPARK microplate reader analysis; assay type: toxicity, cell-based, Erythrocyte; settings: red blood cells (erythrocytes)
Procedure, shortened: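 Mouse RBCs washed three times in 1× PBS by centrifugation (3500 rpm, 10 min) and made up as a 5% v/v suspension. Incubated with 2-fold serially diluted compound in PBS for 1 h at 37 °C, then centrifuged. Supernatant diluted in PBS and A540 read. % hemolysis calculated relative to 1% Triton X-100 (100%) and PBS (0%).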

[6] = test system: Staphylococcus aureus; assay: Antibacterial activity against Staphylococcus aureus ATCC 29213 assessed as reduction bacterial growth after 16 hrs by TECAN SPARK microplate reader analysis; assay type: functional; procedure, shortened: as §1
[7] = test system: Acinetobacter baumannii; assay: Antibacterial activity against Acinetobacter baumannii ATCC 19606 assessed as reduction bacterial growth after 16 hrs by TECAN SPARK microplate reader analysis; assay type: functional; procedure, shortened: as §1
[8] = test system: Escherichia coli; assay: Antibacterial activity against Escherichia coli ATCC 25922 assessed as reduction bacterial growth after 16 hrs by TECAN SPARK microplate reader analysis; assay type: functional; procedure, shortened: as §1
[9] = test system: Staphylococcus aureus; assay: Antibacterial activity against methicillin-resistant Staphylococcus aureus ATCC 43300 assessed as reduction bacterial growth after 16 hrs by TECAN SPARK microplate reader analysis; assay type: functional
Procedure, shortened: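 Broth microdilution in TSB: single colony grown overnight at 37 °C, diluted 100-fold and grown to mid-log phase. 2-fold serial compound dilutions mixed 1:1 with bacteria at 1 × 10^6 CFU/mL, incubated 16 h at 37 °C, absorbance read at 600 nm. MIC taken as lowest concentration giving complete growth inhibition.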

[10] = test system: Escherichia coli; assay: Drug resistance, ratio of MIC for Escherichia coli ATCC 25922 after 25 passages to MIC for Escherichia coli ATCC 25922 after initial exposure; assay type: functional
Procedure, shortened: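 Serial passage resistance selection: after each broth MIC determination, bacteria from the 1/2 MIC well were withdrawn and diluted to 1 × 10^6 CFU/mL for the next MIC measurement. Repeated for 25 passages; MIC after passage 25 compared with the initial MIC.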

Row | Compound | MIC [1] [µg/mL] | MIC [2] [µg/mL] | MIC [3] [µg/mL] | MIC [4] [µg/mL] | HC50 at 1 h [5] [µg/mL] | MIC [6] [µg/mL] | MIC [7] [µg/mL] | MIC [8] [µg/mL] | MIC [9] [µg/mL] | Ratio [10]
1 | CCCCCCN1C(=O)[C@H](CCCCN)N(Cc2ccc(C#Cc3ccc(CN4C(=O)N(CCCCCC)C(=O)[C@@H]4CCCCN)cc3)cc2)C1=O | 3.91 (≈ 5.48 µM) | 7.81 (≈ 11 µM) | 7.81 (≈ 11 µM) | 15.6 (≈ 21.9 µM) | 18 | 1.95 (≈ 2.73 µM) | 7.81 (≈ 11 µM) | 7.81 (≈ 11 µM) | 62.5 (≈ 87.7 µM) | –
2 | CO[C@H]1/C=C/O[C@@]2(C)Oc3c(C)c(O)c4c(O)c(c(/C=N/N5CCN(C)CC5)c(O)c4c3C2=O)NC(=O)/C(C)=C\C=C\[C@H](C)[C@H](O)[C@@H](C)[C@@H](O)[C@@H](C)[C@H](OC(C)=O)[C@@H]1C [RIFAMPIN] | – | – | – | – | – | 0.12 (≈ 0.146 µM) | – | 7.81 (≈ 9.49 µM) | – | –
3 | CC1(C)S[C@@H]2[C@H](NC(=O)[C@H](N)c3ccccc3)C(=O)N2[C@H]1C(=O)O [AMPICILLIN] | – | – | – | – | – | 0.98 (≈ 2.8 µM) | – | 250 (≈ 715 µM) | – | –
4 | CCCCCCN1C(=O)[C@H](CCCCN)N(Cc2ccc(Oc3ccc(CN4C(=O)N(CCCCCC)C(=O)[C@@H]4CCCCN)cc3)cc2)C1=O | 3.91 (≈ 5.55 µM) | 7.81 (≈ 11.1 µM) | 3.91 (≈ 5.55 µM) | 31.2 (≈ 44.3 µM) | 69 | 3.91 (≈ 5.55 µM) | 3.91 (≈ 5.55 µM) | 3.91 (≈ 5.55 µM) | 7.81 (≈ 11.1 µM) | –
5 | COLISTIN | – | – | – | – | – | 250 | – | 3.91 | – | –
6 | NCCCC[C@H]1C(=O)N(C23C[C@H]4C[C@@H](C2)C[C@@H](C3)C4)C(=O)N1Cc1ccc(-c2ccc(CN3C(=O)N(C45C[C@H]6C[C@@H](C4)C[C@@H](C5)C6)C(=O)[C@@H]3CCCCN)cc2)cc1 | 7.81 (≈ 9.9 µM) | 7.81 (≈ 9.9 µM) | 7.81 (≈ 9.9 µM) | 250 (≈ 317 µM) | 33.6 | 1.95 (≈ 2.47 µM) | 15.6 (≈ 19.8 µM) | 62.5 (≈ 79.2 µM) | 125 (≈ 158 µM) | –
7 | CCCCCCN1C(=O)[C@H](CCCCN)N(Cc2ccc(CN3C(=O)N(CCCCCC)C(=O)[C@@H]3CCCCN)c3ccccc23)C1=O | 15.6 (≈ 23.6 µM) | 62.5 (≈ 94.3 µM) | 31.2 (≈ 47.1 µM) | 62.5 (≈ 94.3 µM) | – | 15.6 (≈ 23.6 µM) | 125 (≈ 189 µM) | 125 (≈ 189 µM) | 125 (≈ 189 µM) | –
8 | CCCCCCCCN1C(=O)[C@H](CCCCN)N(Cc2ccc(-c3ccc(CN4C(=O)N(CCCCCCCC)C(=O)[C@@H]4CCCCN)cc3)cc2)C1=O | 15.6 (≈ 21 µM) | 31.2 (≈ 41.9 µM) | 62.5 (≈ 83.9 µM) | 250 (≈ 336 µM) | – | 31.2 (≈ 41.9 µM) | 62.5 (≈ 83.9 µM) | 250 (≈ 336 µM) | 250 (≈ 336 µM) | –
9 | CC1(C)S[C@@H]2[C@H](NC(=O)Cc3ccccc3)C(=O)N2[C@H]1C(=O)O [PENICILLIN G] | – | – | – | – | – | 0.98 (≈ 2.93 µM) | – | 250 (≈ 748 µM) | – | –
10 | CCCCCCN1C(=O)[C@H](CCCCNC(=N)N)N(Cc2cccc(-c3cccc(CN4C(=O)N(CCCCCC)C(=O)[C@@H]4CCCCNC(=N)N)c3)c2)C1=O | 3.91 (≈ 5.06 µM) | 7.81 (≈ 10.1 µM) | 3.91 (≈ 5.06 µM) | 15.6 (≈ 20.2 µM) | 73.7 | 1.95 (≈ 2.52 µM) | 15.6 (≈ 20.2 µM) | 7.81 (≈ 10.1 µM) | 7.81 (≈ 10.1 µM) | –
11 | CCCCN1C(=O)[C@H](CCCCN)N(Cc2ccc(-c3ccc(CN4C(=O)N(CCCC)C(=O)[C@@H]4CCCCN)cc3)cc2)C1=O | 15.6 (≈ 24.7 µM) | 250 (≈ 395 µM) | 15.6 (≈ 24.7 µM) | 125 (≈ 198 µM) | – | 62.5 (≈ 98.8 µM) | 62.5 (≈ 98.8 µM) | 125 (≈ 198 µM) | 125 (≈ 198 µM) | –
12 | GENTAMICIN | – | – | – | – | – | – | – | – | – | 32
13 | CCCCCCN1C(=O)[C@H](CCCCN)N(Cc2cccc(-c3cccc(CN4C(=O)N(CCCCCC)C(=O)[C@@H]4CCCCN)c3)c2)C1=O | 7.81 (≈ 11.3 µM) | 15.6 (≈ 22.7 µM) | 7.81 (≈ 11.3 µM) | 15.6 (≈ 22.7 µM) | 38 | 3.91 (≈ 5.68 µM) | 7.81 (≈ 11.3 µM) | 3.91 (≈ 5.68 µM) | 7.81 (≈ 11.3 µM) | –
14 | CCCCCCN1C(=O)[C@H](CCCCN)N(Cc2ccc(-c3ccc(CN4C(=O)N(CCCCCC)C(=O)[C@@H]4CCCCN)cc3)cc2)C1=O | 1.95 (≈ 2.83 µM) | 7.81 (≈ 11.3 µM) | 1.95 (≈ 2.83 µM) | 15.6 (≈ 22.7 µM) | 32.8 | 1.95 (≈ 2.83 µM) | 3.91 (≈ 5.68 µM) | 1.95 (≈ 2.83 µM) | 7.81 (≈ 11.3 µM) | –
